Assay results reported in ChEMBL document CHEMBL1132206, “Design, synthesis, and in vitro activity of catamphiphilic reverters of multidrug resistance: discovery of a selective, highly efficacious chemosensitizer with potency in the nanomolar range” (J Med Chem, 1999).
The source made the active and inactive calls. No cut-off for these calls is given here.

How the values were obtained:
[1] = species: Cavia porcellus; experiment: Potency expressed as IC50 for the vasorelaxant activity; 'i' means inactive.; assay type: functional
[2] = system: K562; experiment: Percentage of the dead cells of K-562 cells was determined for the compound; assay type: ADME, cell-based; settings: human
Outline: (§1)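 Doxorubicin-resistant K 562 cells were exposed to compound at 1 µM, and viability was scored by trypan blue exclusion. Dead cells above 20% counted as toxic.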

[3] = species: Cavia porcellus; experiment: Decrease in atrial rate of the right atrium of guinea pig expressed as the negative chronotropy.; parameters: concentration or dose not given beside the values
[4] = species: Cavia porcellus; experiment: Percent inhibition of calcium-induced contraction on K+ depolarized guinea pig aortic strip.; assay type: functional, Aorta; parameters: concentration or dose not given beside the values
[5] = species: Cavia porcellus; experiment: Potency expressed as EC30 for the negative chronotropic activity; 'i' means Inactive; assay type: functional
[6] = species: Cavia porcellus; experiment: Potency expressed as EC50 for the negative inotropic activity.; assay type: functional
[7] = species: Cavia porcellus; experiment: Decrease in developed tension of the left atrium of guinea pig expressed as the negative inotropy.; assay type: functional, Cardiac atrium; parameters: concentration or dose not given beside the values
Outline: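 Isolated guinea pig left atrium, electrically driven at 1 Hz. Read-out is the fall in developed tension at 5 × 10^-5 M, given as percent change from control (n = 5-6).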

[8] = system: K562; experiment: percentage of the dead cells of K-562 cells was determined for the concentration of 1 uM of the compound.; assay type: ADME, cell-based; settings: human, k562, 1 µM; outline: as §1
[9] = species: Cavia porcellus; experiment: Potency expressed as EC30 for the negative chronotropic activity.; assay type: functional
[10] = system: K562; experiment: The efficacy in reverting MDR was evaluated on erythroleukemia K-562 cell line.; assay type: functional, Homo sapiens
Outline: (§2)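 Doxorubicin-resistant and sensitive K 562 cells in exponential growth were used in pH 7.25 HEPES buffer at 37 °C in quartz cuvettes. Pirarubicin uptake was followed as the fall in fluorescence at 590 nm (ex 480 nm). Steady-state nuclear pirarubicin was measured across a range of inhibitor concentrations. α = (CnRi − CnRo)/(CnS − CnRo); αmax is the maximal α, and [i]0.5 is the concentration giving α = 0.5 (mean ± SEM).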

[11] = system: K562; experiment: The efficacy in reverting MDR was evaluated on human erythroleukemia K-562 cell line; assay type: functional; outline: as §2
[12] = system: K562; experiment: Potency that causes a half maximal increase in nuclear concentration of pirarubicin.; assay type: functional, Homo sapiens

Row | Structure (SMILES) | IC50 [1] | Dead cells [2] [%] | Activity [3] [%] | Activity [4] [%] | EC30 [5] | EC50 [6] [nM] | Activity [7] [%] | Dead cells [8] [%] | EC30 [9] [nM] | Alpha max [10] | Alpha max [11] | Potency [12] [nM]
1 | COc1ccc(C(C#N)(CC#CCN(C)CC2c3ccccc3-c3ccccc32)C(C)C)cc1OC.Cl (stereo not given) | Inactive | 30 | 25 | 12 | inactive | 1110 | 78 | – | – | – | – | –
2 | Cl.N#CC(CCCNCC(c1ccccc1)c1ccccc1)(c1ccccc1)c1ccccc1 | Inactive | – | 82 | 19 | – | 2150 | 75 | 40 | 1160 | – | – | –
3 | COc1ccc(CCN(C)CCCC(C#N)(c2ccc(OC)c(OC)c2)C(C)C)cc1OC (stereo not given) [VERAPAMIL] | – | – | 94 | 95 | – | 610 | 84 | 0 | 70 | 0.7 | – | –
4 | Cl.N#CC(CCCNC1c2ccccc2CCc2ccccc21)(c1ccccc1)c1ccccc1 | Inactive | 3 | 5 | 5 | inactive | 640 | 80 | – | – | – | 0.5 | 500
5 | Cl.N#CC(CCCNC1c2ccccc2-c2ccccc21)(c1ccccc1)c1ccccc1 | Inactive | 0 | 57 | 37 | – | 1810 | 67 | – | 310 | – | 0.8 | 300
6 | Cl.N#CC(CCCNCc1cc2ccccc2c2ccccc12)(c1ccccc1)c1ccccc1 | Inactive | – | 38 | 3 | inactive | 2110 | 61 | 100 | – | – | – | –
7 | COc1ccc(C(C#N)(CC#CCN(C)C2c3ccccc3-c3ccccc32)C(C)C)cc1OC.Cl (stereo not given) | Inactive | 0 | 24 | 6 | inactive | 350 | 71 | – | – | – | 0.9 | 500
8 | COc1ccc(C(C#N)(CCCN(C)CC2c3ccccc3-c3ccccc32)C(C)C)cc1OC.Cl (stereo not given) | Inactive | 3 | 31 | 11 | inactive | 1010 | 75 | – | – | – | 0.5 | 2200
9 | COc1ccc(C(C#N)(CC#CCN(C)Cc2c3ccccc3cc3ccccc23)C(C)C)cc1OC.Cl (stereo not given) | Inactive | – | 39 | 46 | inactive | 630 | 65 | 30 | – | – | – | –
10 | COc1ccc(C(C#N)(CCCNCc2c3ccccc3cc3ccccc23)C(C)C)cc1OC.Cl (stereo not given) | Inactive | – | 65 | 29 | – | 1110 | 55 | 3 | 860 | 0.7 | – | 50
11 | COc1ccc(C(C#N)(CCCNC(c2ccccc2)c2ccccc2)C(C)C)cc1OC.Cl (stereo not given) | Inactive | 5 | 81 | 32 | – | 660 | 73 | – | 690 | – | 0.7 | 250
12 | COc1ccc(C(C#N)(CC#CCNC2c3ccccc3-c3ccccc32)C(C)C)cc1OC.Cl (stereo not given) | Inactive | 10 | 84 | 42 | – | 1100 | 77 | – | 8250 | – | 0.7 | 1500
13 | COc1ccc(C(C#N)(CCCNCC2c3ccccc3-c3ccccc32)C(C)C)cc1OC.Cl (stereo not given) | Inactive | 100 | 68 | 26 | – | 470 | 71 | – | 2240 | – | – | –
14 | COc1ccc(C(C#N)(CC#CCNC(c2ccccc2)c2ccccc2)C(C)C)cc1OC.Cl (stereo not given) | Inactive | 6 | 24 | 23 | inactive | 1540 | 69 | – | – | – | 0.6 | 500
15 | COc1ccc(C(C#N)(CCCNC2c3ccccc3CCc3ccccc32)C(C)C)cc1OC.Cl (stereo not given) | Inactive | 10 | 86 | 24 | – | 680 | 70 | – | 210 | – | 0.8 | 300
16 | CN(CCCC(C#N)(c1ccccc1)c1ccccc1)C1c2ccccc2-c2ccccc21.Cl | Inactive | 3 | 9 | 5 | inactive | 900 | 55 | – | – | – | 0.9 | 3000
17 | COc1ccc(C(C#N)(CCCNCC(c2ccccc2)c2ccccc2)C(C)C)cc1OC.Cl (stereo not given) | Inactive | 5 | 74 | 37 | – | 830 | 89 | – | 540 | – | 0.7 | 250
18 | COc1ccc(C(C#N)(CC#CCN(C)C23CC4CC(CC(C4)C2)C3)C(C)C)cc1OC.Cl (stereo not given) | Inactive | 0 | 89 | 33 | – | 2910 | 66 | – | 370 | – | 0.8 | 800
19 | COc1ccc(C(C#N)(CCCN(C)CC23CC4CC(CC(C4)C2)C3)C(C)C)cc1OC.Cl (stereo not given) | Inactive | 1 | 72 | 39 | – | 1170 | 68 | – | 700 | – | 0.65 | 1400
20 | C=CCNc1nc(NCC=C)nc(N2CCC(NCC#CCC(C#N)(c3ccc(OC)c(OC)c3)C(C)C)CC2)n1.Cl (stereo not given) | Inactive | – | 81 | 16 | – | 1890 | 67 | 0 | 800 | 0.9 | – | 200
21 | COc1ccc(C(C#N)(CCCNCc2cc3ccccc3c3ccccc23)C(C)C)cc1OC.Cl (stereo not given) | Inactive | – | 43 | 19 | inactive | 1130 | 65 | 100 | – | – | – | –
